The text below walks through data of PMC9089800 (RSC Advances, 2018).

Read-outs that look alike come from different tables or passages of the source. Some results are limits rather than exact numbers.

One series concerns MDA-MB-231. The experiment in a line: MTT growth inhibition / cytotoxicity assay, MDA-MB-231. The format is cell-based, human.
For the next series, the system named is MCF7. The experiment in a line: MTT growth inhibition / cytotoxicity assay, MCF7. It counts as cell-based, human.
For series [1], the system named is MCF7 cells. Description: DNA fragmentation assay. It counts as cell-based, human. The note with it: MCF7, 24 h; 30 μM of 9, 20 μM of 10.
The next series deals with MCF10A. Description: cells. It counts as cell-based. As to conditions: 48 h; for IC50: Homo sapiens, MCF-10A, read-out: IC50 in μM MCF10A; for cytotoxic effect on normal breast epithelial MCF10A cells (in words): MTT.
In the next series the test system is caspase 9. The experiment in a line: Western blot for apoptotic pathway. As to conditions: MCF7, 24 h; 30 μM of 9, 20 μM of 10. It counts as cell-based, human. In outline:
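MCF7 cells exposed 24 h to DMSO vehicle or test compound. Lysed 20 min on ice in Tris pH 7.4/EDTA/NaCl/NaF/orthovanadate/0.5% Triton X-100, then cleared at 16000 × g at 4 °C. Protein quantified by Bradford; samples boiled in Laemmli buffer. SDS-PAGE, PVDF transfer, 3% milk/TBST block. Anti-caspase 9 overnight at 4 °C; HRP secondary; chemiluminescent detection.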
On the technique in general: A western blot detects proteins with antibodies after separation by electrophoresis.

Series [2] deals with MCF7 cells. The experiment in a line: Immunostaining. It counts as cell-based, human. As to conditions: IC50 concentration, 12 hours. In outline: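 Cells grown overnight as a monolayer on coverslips, then exposed to test compound for 12 h. Fixed in 3.7% formaldehyde for 20 min at room temperature in the dark. Permeabilised with 0.5% Tween-20 for 30 min, then blocked with 3% BSA. Stained 1 h with anti-α-tubulin, then 1 h with Alexa Fluor 594 secondary. DNA counterstained with Hoechst; mounted in DABCO/glycerol.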

Series [3] has as its system MCF7 cells. The experiment in a line: Cell cycle analysis by FACS. It counts as cell-based, human. The note with it: MCF7, 24 h; 30 μM of 9, 20 μM of 10. The gist of the method: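 Cells seeded a day before; treated 24 h with test compound or DMSO vehicle (final DMSO <0.02%). Cells trypsinised, pelleted at 4 °C, fixed overnight at 4 °C in chilled 95% ethanol, and PBS-washed. Stained with propidium iodide plus RNase in PBS/2 mM MgCl2 for 20 min at 37 °C, then acquired by flow cytometry. Three repeats; mean sub-G1 population plotted.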
Background: A flow cytometer gives signals particle by particle.

The mark [4] stands for this setting: Homo sapiens, MCF7, 48 h, read-out: IC50 in μM MCF7, MTT, 48 h, 0–100 μM.
[5] abbreviates: read-out: IC50 in μM MCF7, MTT, 48 h, 0–100 μM.

Broadly, the IC50 is the concentration at which inhibition is half-maximal. With `C=C1[C@@H]2[C@H]3OC(=O)C(=C)[C@@H]3CCC(=C)[C@@H]2C[C@@H]1O` [Compound 2, Zaluzanin C], the “IC50 in μM MDA-MB-231” value with MDA-MB-231 (48 h, 0–100 μM) is “inactive”. Further, in the series on MCF7 (setting [4]), the IC50 is above 100 µM. For the same compound, in the series on MCF7 (MTT, 48 h, 0–100 μM), the “IC50 in μM MCF7” value is “inactive”.

With `C=C1[C@@H]2[C@H]3OC(=O)[C@@H](CN[C@H](C)c4cccc5ccccc45)[C@@H]3CCC(=C)[C@@H]2C[C@@H]1OC(C)=O` [Compound 9, (3R,3aS,6aR,8S,9aR,9bS)-6,9-Dimethylene-3-((((R)-1-(naphthalen-1-yl)ethyl)amino)methyl)-2-oxododecahydroazuleno[4,5-b]furan-8-yl acetate], in the series with MCF7 cells [1], the “fragmentation of genomic DNA (ladder on agarose gel)” value was “substantial fragmented DNA ladder”. The IC50 is 42 ± 4.1 µM in the series with MCF10A, below 50 µM with MCF7 (setting [4]) and 30 ± 0.7 µM with MCF7 (setting [5]). The “cytotoxic effect on normal breast epithelial MCF10A cells (in words)” value in the series on MCF10A is recorded as “potent cytotoxic effect”. The “apoptotic pathway (caspase 9 immunoblot)” value in the series on caspase 9 was “cleavage of caspase 9”. Further, the “DNA fragmentation by Hoechst staining, tubulin morphology” value in the series with MCF7 cells [2] is reported as “fragmented DNA”. In the series on MCF7 cells [3], the “apoptotic (sub-G1) population” value is “significantly increased the apoptotic populations”.

Turning to `C=C1[C@@H]2[C@H]3OC(=O)[C@@H](CN[C@H](C)c4cccc5ccccc45)[C@@H]3CCC(=C)[C@@H]2C[C@@H]1O` [Compound 10, (3R,3aS,6aR,8S,9aR,9bS)-8-Hydroxy-6,9-dimethylene-3-((((R)-1-(naphthalen-1-yl)ethyl)amino)methyl)decahydroazuleno[4,5-b] furan-2(3H)-one], the “fragmentation of genomic DNA (ladder on agarose gel)” value in the series with MCF7 cells [1] is “substantial fragmented DNA ladder”. In addition, in the series with MCF10A, the 50% inhibitory concentration (IC50) is above 100 µM and the “cytotoxic effect on normal breast epithelial MCF10A cells (in words)” value is recorded as “minimal cytotoxic effect”. For the same compound, the “apoptotic pathway (caspase 9 immunoblot)” value in the series with caspase 9 is “cleavage of caspase 9”. Besides, the “DNA fragmentation by Hoechst staining, tubulin morphology” value in the series on MCF7 cells [2] is “fragmented DNA”. Moreover, the “apoptotic (sub-G1) population” value in the series with MCF7 cells [3] is “significantly increased the apoptotic populations”.

For the compound `C=C1[C@@H]2[C@H]3OC(=O)[C@@H](CN4CCC(O)CC4)[C@@H]3CCC(=C)[C@@H]2C[C@@H]1O` [Compound 14, (3R,3aS,6aR,8S,9aR,9bS)-8-Hydroxy-3-((4-hydroxypiperidin-1-yl)methyl)-6,9-di-methylenedecahydroazuleno[4,5-b]furan-2(3H)-one], the IC50 with MCF10A was above 50 µM; in the series on MDA-MB-231 (read-out: IC50 in μM MDA-MB-231, 48 h, 0–100 μM) it was 25 ± 2.3 µM; in the series on MCF7 (setting [4]), below 50 µM; with MCF7 (setting [5]) it was 40 ± 2.16 µM. Besides, the “apoptotic (sub-G1) population” value with MCF7 cells [3] is given as “induced apoptosis to a lesser extent”.

For the compound `C=C1[C@@H]2[C@H]3OC(=O)/C(=C/c4ccc(Cl)cc4[N+](=O)[O-])[C@@H]3CCC(=C)[C@@H]2C[C@@H]1OC(C)=O` [Compound 33, (3aS,6aR,8S,9aR,9bS)-3-((E)-4-Chloro-2-nitrobenzylidene)-6,9-dimethylene-2-oxododecahydroazuleno[4,5-b]furan-8-yl acetate], in the series on MCF7 (setting [4]), the concentration for half-maximal inhibition (IC50) was above 100 µM.

Regarding `C=C1[C@@H]2[C@H]3OC(=O)/C(=C/c4ccc(C)cc4[N+](=O)[O-])[C@@H]3CCC(=C)[C@@H]2C[C@@H]1OC(C)=O` [Compound 34, (3aS,6aR,8S,9aR,9bS)-3-((E)-4-Methyl-2-nitrobenzylidene)-6,9-dimethylene-2-oxododecahydroazuleno[4,5-b]furan-8-yl acetate], in the series on MCF7 (setting [4]), the IC50 was above 100 µM.
